Laboratory results reported in ChEMBL document CHEMBL1126651, “Synthesis and biological evaluation of 1-[1-(2-benzo[b]thienyl)cyclohexyl]piperidine homologues at dopamine-uptake and phencyclidine- and sigma-binding sites” (J Med Chem, 1993).

Experiments:
[1] = biological target: T1, Sodium-dependent dopamine transporter (Rattus norvegicus, UniProt P23977); assay: Displacement of [3H]BTCP (1-[1-(2-benxo[b]thienyl)cyclohexyl]piperidine) from rat forebrain dopamine transporter
Outline: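 Rat forebrain membranes (40000 g pellet) in 0.32 M sucrose/10 mM Tris·HCl pH 7.4. 0.4-0.6 nM [3H]BTCP incubated with test compound in 50 mM Na phosphate buffer, pH 7.4, for 90 min on ice. Nonspecific binding with 10 µM BTCP. Filtration, then scintillation counting. Six concentrations in triplicate, duplicate experiments on different preparations. IC50 taken as 50% inhibition of total binding.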

[2] = biological target: T1, Sodium-dependent dopamine transporter; assay: Inhibition of [3H]cocaine binding to rat forebrain […]
Outline: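 Rat forebrain membranes washed in 0.25 M sucrose/10 mM Na2HPO4 pH 7.4. […] Filtration with ice-cold saline wash, then scintillation counting. Six concentrations in triplicate, duplicate experiments on different preparations. IC50 taken as 50% inhibition of total binding.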

[3] = biological target: Glutamate NMDA receptor; assay: Binding affinity of compound at site labelled by [3H]TCP in guinea pig brain homogenates; type: tissue-based
[4] = organism: Rattus norvegicus; assay: (§1) Compound is evaluated for [3H]dopamine uptake inhibition in rat forebrain; type: functional
[5] = Ratio of IC50 of [3H]cocaine to that of dopamine; type: functional
[6] = biological target: Glutamate NMDA receptor; assay: Ability of compound to displace [3H]TCP from rat brain homogenates; type: tissue-based
[7] = biological target: Glutamate NMDA receptor; assay: Ability to displace [3H]-TCP from rat brain homogenate; type: tissue-based
[8] = organism: Rattus norvegicus; assay: as §1

T1 sequence (P23977 whole entry): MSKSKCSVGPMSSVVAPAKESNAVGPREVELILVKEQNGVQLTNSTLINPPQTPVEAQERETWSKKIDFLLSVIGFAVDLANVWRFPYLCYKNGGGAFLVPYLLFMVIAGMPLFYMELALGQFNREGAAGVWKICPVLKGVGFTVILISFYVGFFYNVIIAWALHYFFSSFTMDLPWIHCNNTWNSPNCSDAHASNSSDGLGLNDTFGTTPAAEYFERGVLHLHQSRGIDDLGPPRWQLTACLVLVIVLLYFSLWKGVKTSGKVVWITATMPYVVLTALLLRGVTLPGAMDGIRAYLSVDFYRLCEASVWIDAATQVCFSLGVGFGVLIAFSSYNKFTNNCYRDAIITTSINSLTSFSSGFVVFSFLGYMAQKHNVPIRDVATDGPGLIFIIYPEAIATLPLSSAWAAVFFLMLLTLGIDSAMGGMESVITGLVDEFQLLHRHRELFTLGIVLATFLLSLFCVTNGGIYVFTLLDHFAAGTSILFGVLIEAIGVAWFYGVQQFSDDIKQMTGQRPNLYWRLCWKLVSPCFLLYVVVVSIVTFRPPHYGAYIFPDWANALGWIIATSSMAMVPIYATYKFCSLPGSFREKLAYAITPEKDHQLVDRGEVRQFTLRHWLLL

Row | Compound | IC50 [1] | IC50 [2] | Ki [3] | IC50 [4] | Ratio [5] | Ki [6] | Ki [7] | IC50 [8]
1 | c1ccc2sc(C3(N4CCCCCC4)CCCC3)cc2c1 | 21 nM | 62 nM | > 10000 nM | 132 nM | 0.47 |  |  | 
2 | NC1(c2cc3ccccc3s2)CCCCC1 | 123 nM | 684 nM | > 10000 nM | 78 nM | 8.8 |  |  | 
3 | NC1(c2cc3ccccc3s2)CCCCCC1 | 416 nM | 1340 nM |  | 550 nM | 2.4 | > 10000 nM |  | 
4 | c1ccc2sc(C3(N4CCCCC4)CCCCC3)cc2c1 | 0.66 nM | 41 nM |  | 9 nM | 4.6 |  | > 10000 nM | 
5 | NC1(c2cc3ccccc3s2)CCCC1 | 630 nM | 933 nM |  | 148 nM | 6.3 | > 10000 nM |  | 
6 | c1ccc2sc(C3(N4CCCC4)CCCCCC3)cc2c1 | 13 nM | 52 nM |  | 27 nM | 1.9 | > 10000 nM |  | 
7 | COC(=O)[C@H]1[C@@H](OC(=O)c2ccccc2)C[C@@H]2CC[C@H]1N2C [COCAINE] |  |  |  |  |  |  |  | 138 nM
8 | c1ccc2sc(C3(N4CCCCCC4)CCCCCC3)cc2c1 | 67 nM | 386 nM |  | 252 nM | 1.5 | > 10000 nM |  | 
9 | c1ccc2sc(C3(N4CCCCC4)CCCC3)cc2c1 | 15 nM | 76 nM | > 10000 nM | 24 nM | 3.2 |  |  | 
10 | c1ccc2sc(C3(N4CCCCCC4)CCCCC3)cc2c1 | 18 nM | 36 nM | > 10000 nM | 43 nM | 0.84 |  |  | 
11 | c1ccc2sc(C3(N4CCCC4)CCCCC3)cc2c1 | 6.7 nM | 12 nM | > 10000 nM | 11 nM | 1.1 |  |  | 
12 | c1ccc2sc(C3(N4CCCCC4)CCCCCC3)cc2c1 | 19 nM | 111 nM |  | 55 nM | 2 | > 10000 nM |  | 
13 | c1ccc2sc(C3(N4CCCC4)CCCC3)cc2c1 | 13 nM | 26 nM | > 10000 nM | 19 nM | 1.4 |  |  | 
